Screens from PubChem BioAssay.
In the library only some 3.1% were active in any assay of this set; here they are far more common.
INS promoter inh: inhibitors of insulin promoter-driven GFP, primary screen, imaging, TRM-6 cells (human fetal islet line), eGFP reporter, cell count; inhibition, % at 2 µM; reporter expression induced with tamoxifen; 130,000 tested, 0.9% active; AID 1273, 2008;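 active = inhibition above the mean plus 3 SD, with well images judged a real hit on visual review, cut at about 60% in these data, passing the limit was not always enough; inconclusive = inhibition over the cutoff but images rejected on review; inactive = inhibition not above the cutoff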
Yeast life ext: compounds extending yeast replicative lifespan, primary screen, S. cerevisiae, OD615. S. cerevisiae growth with nicotinamide; deaD strain in restrictive glucose medium. inhibition of the nicotinamide effect, % at 10 µM. 130,000 tested, 0.68% active;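 active = inhibition above a set limit, placed 3 SD over the median of all compounds, cut at about 26% in these data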;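 note: 0% = nicotinamide-treated wells and 100% = cells grown without nicotinamide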
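Buffer or medium: CSMM-D glucose medium, restrictive; test system: modified budding yeast, DeaD strain; compound: single dose 10 µM compound, 0.25% DMSO; schedule: culture preincubation 4 h, compound exposure 48 h, both 30 °C; detection: optical density (absorbance) at 615 nm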
RAM network inh: inhibitors of the yeast RAM network, primary screen, dse1pr::URA3 reporter, 5-FOA selection. S. cerevisiae dse1pr::URA3 reporter, 5-FOA growth OD615, 2 d; analog-sensitive cbk1-as2 kinase mutant strain. AID 868, 2007. 190,000 tested, 1.8% active. inhibition, % at 50 µM;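 active = inhibition above a set limit, 3 SD over mean compound inhibition, cut at about 8.4% in these data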;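 note: 0% = DMSO-only wells with no growth and 100% = 10 µM 1-NA-PP1 full growth; inhibition rescues growth on 5-FOA so higher OD means more RAM inhibition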
Yeast growth inh: growth inhibitors of yeast BB579 in restrictive medium, primary screen, yeast lifespan-shortening project, S. cerevisiae; OD615, 48 h; 140,000 tested, 0.51% active; inhibition, % at 10 µM;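 active = inhibition above a set limit, 3 SD over the mean compound inhibition, cut at about 44% in these data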
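Test system: Saccharomyces cerevisiae DeaD strain BB579, replicative lifespan model yeast | Buffer or medium: Restrictive CSMM-D medium | Doses: One dose, 10 µM compound with 0.25% DMSO | Incubation: 48 h exposure, 30 °C | Detection: Culture absorbance at 615 nm | Control set: Amphotericin B at 10 µg/mL as positive control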
Ins promoter up: insulin promoter activators in MIN6 cells, imaging, high-content screening, mouse beta cells. MIN6 insulin promoter-GFP reporter; hits give high values. z-score at 5 µM. 190,000 tested, 0.3% active;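 active = z-score above 3 at 5 µM with at least 500 cells counted in the well; inconclusive = wells under 500 cells, flagged as cytotoxic or low count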
The depositor's hits bear a star; u = inconclusive; x = no result given.

SMILES	INS promoter inh	Yeast life ext	RAM network inh	Yeast growth inh	Ins promoter up
COC(=O)c1sc(NC(=O)c2ccco2)c(C#N)c1C	x	x	x	x	0.37
O=C(Nc1cccc(C(F)(F)F)c1)N1CCC(c2nc(-c3ccc(F)cc3)no2)CC1	x	-11	10*	-40	-0.3
Oc1c(I)cc(I)c2cccnc12	-14	-4	-1	83*	x
NS(=O)(=O)c1ccc(CCNC(=O)Nc2ccc(Cl)c(Cl)c2)cc1	x	-7	11*	-58	0.89
Cc1ccc(-n2c(SCC(=O)NCc3ccco3)nc3c(sc4ccccc43)c2=O)cc1	55	0	3	-2	-1.3
C=CCOc1c(Br)cc(/C=N/Nc2ccc(C(=O)O)cc2)cc1OCC	-107	7	2	-36	0.13
C=CCN(c1cccc(C(F)(F)F)c1)S(=O)(=O)c1cccc(C(=O)OCC(=O)NC(N)=O)c1	-33	3	9.1*	-50	-0.27
CCOC(=O)c1cc2c(nc1N)CCCC2	x	x	x	x	0.62
Cn1c(=O)c2c(nc(NCC3CCCO3)n2Cc2ccccc2)n(C)c1=O (configuration not stated)	81*	x	1	-4	-0.68
O=C(Nc1ccc(F)cc1F)c1ccc(COc2c(F)c(F)cc(F)c2F)o1	32	-13	8.6*	-38	-1.2
N/C(Cc1ccc([N+](=O)[O-])cc1)=N\OC(=O)COc1cccc2ccccc12	x	-7	10*	-12	-0.47
CC(=O)c1ccc(NC(=O)c2ccc(CSc3ccccc3)o2)cc1	x	-7	8.6*	-42	-0.79
c1ccc(-c2cnn3c(-c4ccccc4)c(-c4ccccc4)nc3n2)cc1	x	4	4	-29	17*
COc1ccc(C2C(C(C)=O)=C(C)N=c3s/c(=C\c4ccco4)c(=O)n32)c(OC)c1 (configuration not stated)	x	-5	3	-39	-0.17
Cc1cc(NS(=O)(=O)c2ccc(NC(=O)c3oc4ccccc4c3C)cc2)no1	79*	-7	3	-34	1.4
COc1cc2c(cc1OC)-c1nncn1C(C)(C)C2	x	-1	2	-7	3.8*
O=C(O)c1cc2ccc3ccccc3c2oc1=O	5	x	-2	64*	x
O=C(CNS(=O)(=O)c1ccc2ccccc2c1)NCCc1ccccn1	-117	x	0	x	-0.1
COc1cccc(/C=C2\SC(=S)N(CC3CCCO3)C2=O)c1 (configuration not stated)	15	1	8.6*	-20	0.02
Cc1cc(NC(=O)CCCN2C(=O)c3cccc4cccc(c34)C2=O)no1	x	x	1	x	-0.39
CCc1ccccc1NC(=S)N(Cc1ccco1)C(C)c1cccs1 (configuration not stated)	-27	x	1	x	0.09
COc1ccc(N(CCN2C(=O)c3ccccc3C2=O)C(=O)c2cccc([N+](=O)[O-])c2)cc1	x	19	1	-29	3.1*
CCn1nc(C)c(NC(=O)CSc2nnc(-c3ccco3)n2C)c1C	81*	-5	0	0	-0.24
O=C(c1ccc(C(F)(F)F)cc1)N1CCC(=O)N(C(COCc2ccc(Cl)cc2)Cc2ccccc2)CC1 (configuration not stated)	-20	11	9.8*	-45	-1.2
Cc1cc(C)nc(SCc2cc(=O)c(OC(=O)c3ccco3)co2)n1	30	46*	3	-24	-0.06
SMILES	INS promoter inh	Yeast life ext	RAM network inh	Yeast growth inh	Ins promoter up
CCCCC1=CC2=C(c3ccco3)C(=O)C(C)(OC(=O)c3ccc(OC)cc3)C(=O)C2=CN1CC(C)C (configuration not stated)	x	x	x	x	4.3*
O=C(c1ccccc1)n1nc(-c2ccccc2)nc1NCc1ccco1	x	-7	10*	-12	-0.45
CCCCC(=O)Nc1cccc(NC(=O)c2cccnc2Cl)c1	x	x	x	x	0.18
CCOc1ccc(-n2c(=S)sc3c(=O)[nH]c(SCC(=O)NCC4CCCO4)nc32)cc1 (configuration not stated)	-50	9	8.7*	-52	0.4
CCCC(=O)n1nc(-c2ccc(C)cc2)nc1NCc1ccco1	x	x	3	x	1.9
Cc1nnc(SCC(=O)c2ccc(Cl)cc2)n(N)c1=O	x	x	2	x	0.04
Nc1c(Cl)ncnc1NCCc1ccc(O)cc1	x	x	x	x	-1.1
O=C(C/C=N/OCc1ccccc1F)c1cnc(-c2ccc(Cl)cc2)s1	4	-10	7	-26	x
CCOC(=O)c1sc(-c2ccccc2)cc1NC(=O)CSc1nnnn1C	x	-7	8.4*	-7	-3.3
CC(C)CNC(=O)CSc1nnc(-c2cccc(S(=O)(=O)N3CCCCC3)c2)o1	3	1	3	-32	4.8*
CN(/N=C/c1ccc2c(c1)OCO2)c1ccccc1	-11	-10	4	-47	0.72
CCOC(=O)Nc1nn(-c2ccc(C)cc2)c(=O)c(C#N)c1C	24	x	3	x	1.1
CCOC(=O)COn1c(=O)c(C)[n+]([O-])c2ccccc21	-11	-10	-1	-18	-0.29
COC(=O)C1(O)CC(C(C)C)=NN1C(=O)c1ccccc1 (configuration not stated)	42	9	0	-15	-0.02
CCNC(=S)N1CCc2cc(OC)c(OC)cc2C1COc1ccc(F)cc1 (configuration not stated)	17	x	3	x	-0.39
Oc1ccc(CN2CCCCC2)c2cccnc12	-389	x	-1	45*	x
COc1ccc(/C=N/NC(=O)CCn2cnc3ccccc32)cc1	x	x	x	x	0.52
COc1ccccc1C1=NOC(COC(=O)c2ccc(Br)cc2)C1 (configuration not stated)	-31	-1	10*	-62	-0.05
O=C1C(Cl)=C(Nc2ccccc2)C(=O)c2ccccc21	-386	2	2	-16	u
Cc1cc(C)c2c(=O)[nH]c(SCC(=O)c3ccc(F)c(C)c3)nc2n1	x	x	4	x	1.2
CCOC1OC(=O)C(Cl)=C1Nc1cc(C)ccc1C (configuration not stated)	50	x	1	x	x
O=C1c2ccccc2C(=O)N1CSc1nnnn1-c1ccccc1	-5	-10	1	-28	-0.04
